Shown are actives, neighbours in structure and some others; about 2.3% of the full set was active somewhere.
TRPC4 PAM – allosteric potentiators of mouse TRPC4 channel. Q9QUQ5. HEK293 TRPC4beta/mu-opioid, DAMGO EC20, Fluo-4 Ca2+ flux; stronger effect = higher value. B-score at 10 µM. hit rate 0.42% among 310,000. AID 2227;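 active means B-score of calcium response area above 5 SD of library B-scores, with initial fluorescence ratio within 5 SD of library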
TRPC6 inhibitor – inhibitors of mouse TRPC6 channel; Q61143; hit rate 1.1% among 310,000; B-score at 10 µM; HEK293-TRPC6, membrane potential dye, ACh-evoked depolarization; stronger effect = lower value;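 active means B-score under library mean minus 3 SD, initial fluorescence not abnormally high, positive integrated signal ratio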;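 further: B-score derived from integrated fluorescence ratio over the kinetic read; more negative B-score means stronger inhibition of depolarization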
Target sequence (Q61143 whole entry, looked up): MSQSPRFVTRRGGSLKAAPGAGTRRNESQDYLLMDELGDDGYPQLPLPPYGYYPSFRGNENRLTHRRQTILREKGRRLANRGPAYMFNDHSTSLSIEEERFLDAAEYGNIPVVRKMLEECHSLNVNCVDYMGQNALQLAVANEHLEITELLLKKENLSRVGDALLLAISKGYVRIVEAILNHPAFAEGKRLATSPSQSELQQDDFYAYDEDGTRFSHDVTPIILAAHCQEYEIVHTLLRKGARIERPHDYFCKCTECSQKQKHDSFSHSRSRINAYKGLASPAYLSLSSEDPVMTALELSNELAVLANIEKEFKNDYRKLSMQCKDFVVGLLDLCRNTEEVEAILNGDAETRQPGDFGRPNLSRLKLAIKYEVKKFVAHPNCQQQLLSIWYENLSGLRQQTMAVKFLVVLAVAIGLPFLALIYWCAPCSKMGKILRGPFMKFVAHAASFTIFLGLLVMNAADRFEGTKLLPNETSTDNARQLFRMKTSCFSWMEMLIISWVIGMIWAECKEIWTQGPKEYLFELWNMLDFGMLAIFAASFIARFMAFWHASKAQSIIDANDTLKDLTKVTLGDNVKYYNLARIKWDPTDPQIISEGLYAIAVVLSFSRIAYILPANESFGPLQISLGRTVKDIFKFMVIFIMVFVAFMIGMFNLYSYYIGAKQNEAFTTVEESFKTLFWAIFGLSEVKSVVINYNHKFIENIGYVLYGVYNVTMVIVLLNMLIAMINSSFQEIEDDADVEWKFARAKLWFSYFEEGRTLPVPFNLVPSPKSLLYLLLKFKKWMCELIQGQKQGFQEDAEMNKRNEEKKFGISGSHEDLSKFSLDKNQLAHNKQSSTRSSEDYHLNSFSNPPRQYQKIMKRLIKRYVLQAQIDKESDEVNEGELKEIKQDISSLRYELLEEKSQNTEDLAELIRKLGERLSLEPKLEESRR
TRPC6 act – mouse TRPC6 channel activation; Q61143; hit rate 0.13% among 310,000; HEK293-TRPC6 membrane potential dye fluorescence; stronger effect = higher value; B-score at 10 µM; AID 2550;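 active means B-score of the integrated fluorescence ratio above library mean plus 3 SD, and starting fluorescence ratio within library mean plus 5 SD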;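 further: higher score means more depolarization so channel activation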
TRPC4 inh – TRPC4 (mouse) channel inhibition | Q9QUQ5 | HEK293 TRPC4beta/mu-opioid, DAMGO-evoked Fluo4 calcium flux; stronger effect = lower value | B-score at 10 µM | hit rate 0.39% among 300,000;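 active means B-score over 3 SD under the library average, no early fluorescence shift, positive overall ratio signal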
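Test system – stable TRPC4beta/mu-opioid receptor HEK293 cells · Probe or stimulus – DAMGO, a submaximal dose followed by a maximal one · Dosing – one concentration per compound · Signal – Fluo4 calcium fluorescence by kinetic imaging, 5 s 1 Hz baseline · Evaluation – per-well B score of integrated baseline-normalized Fluo4 ratio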
DNA FID counter – displaces DNA intercalator in HCV helicase counter-screen; DNA fluorescent intercalator displacement, fluorescence; hit rate 0.17% among 290,000; inhibition, % at 7.9 µM; in the data active means inhibition above about 37%;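 further: higher means more ethidium bromide displaced from hairpin DNA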
TRPC4 act – TRPC4 (mouse) channel activation; Q9QUQ5; hit rate 0.49% among 310,000; HEK293 TRPC4beta/mu-opioid, Fluo4 calcium fluorescence; stronger effect = higher value; B-score at 10 µM;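 active means B-score above 5 SD of library B-scores, and initial fluorescence ratio not above library mean plus 5 SD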;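 further: positive B-score marks a calcium rise read as TRPC4 activation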
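Technique: kinetic Fluo4 calcium fluorescence; Test system: TRPC4beta and mu-opioid receptor HEK293 stable cells; Measure: B-scored integrated calcium fluorescence ratio; Benchmarks: low control buffer alone, high control maximal DAMGO; Schedule: 45 min room-temperature Fluo4 loading, 110 s read.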
Of the large screens only hits and unclear results are named; the others gave an inactive call.

CC1CCCCC1NC(=O)C1CCC(CNS(=O)(=O)c2ccccc2)CC1 (configuration not stated)	none
COc1ccc(-c2cc(C)no2)cc1S(=O)(=O)NCCCN(C)Cc1ccccc1	TRPC4 PAM 14
CC(C)(C)NS(=O)(=O)c1ccc(NC(=S)NC(=O)C2CC2)cc1	none
COc1ccc(C[C@H]2CN3C(=NC[C@@H]3C(C)C)N2CCNC(=O)CCC2CCCCC2)cc1	none
COc1cccc(N(CC(=O)NC2CCCCC2)C(=O)CCC(=O)Nc2nc(C)cs2)c1	none
CCc1ccc(NC2=NCC(c3ccccc3)S2)cc1 (configuration not stated)	TRPC4 PAM 12
CN(C)CCCN(C(=O)c1ccc(S(=O)(=O)N2CCCCCC2)cc1)c1nc2ccc(F)cc2s1	TRPC4 act 336
COc1ccc(Cl)cc1NC(=O)CCc1nnc2ccc(N3CCN(C)CC3)nn12	none
Cn1nc(-c2ccc(Cl)cc2)nc2c(=O)n(C)c(=O)nc1-2	TRPC6 inhibitor -5.1
Cc1cccc(C)c1NC(=O)CN1C(=O)CCSc2ccc(S(=O)(=O)N3CCCC3)cc21	none
CCCOc1ccc(C(=O)CCC(=O)OCC(=O)N(C)c2c(N)n(Cc3ccccc3)c(=O)[nH]c2=O)cc1	none
Cc1noc(C)c1COC(=O)[C@@H](NC(=O)c1ccccc1Cl)C(C)C	TRPC4 PAM 48
CC(C)Oc1ccc(C2NC(=O)c3ccccc3O2)cc1 (configuration not stated)	none
COc1ccc(N2C(=O)CSC2c2cccc(OC)c2OC)cc1 (configuration not stated)	none
CNC[C@H](CC1CCCCC1)NC[C@H](Cc1ccccc1)NCCC12CC3CC(CC(C3)C1)C2	TRPC4 act 152
CCCC(=O)Nc1ccc(NC(=O)c2ccccn2)cn1	none
Cc1oc(C(C)(C)C)cc1C(=O)N1CCN(c2ncccc2C(F)(F)F)CC1	TRPC4 PAM 11
CCOc1ccc(C(=O)N2CCN(Cc3ccccc3)CC2)cc1	none
CCNC(=S)N(Cc1cc2cc(C)ccc2[nH]c1=O)C1CCCC1	TRPC4 PAM 12
O=C(N/N=C/c1ccccn1)c1[nH]c2ccc([N+](=O)[O-])cc2c1-c1ccccc1	TRPC4 inh -6
Oc1c(CN2CCCCC2)cc(Br)c2cccnc12	TRPC4 inh -7
CC1CCC(NC(=O)CCS(=O)(=O)c2ccc3c(c2)oc(=O)n3C)CC1 (configuration not stated)	none
COc1ccccc1/C=C/CN1CCC(n2nccc2NC(=O)CCc2ccccc2)CC1	none
CN(CCCNC(=O)C1CCC(=O)N1Cc1ccccc1Cl)c1ccccc1 (configuration not stated)	none
COc1ccc(OC)c(NC(=O)c2cc(S(=O)(=O)N(C)C)ccc2N2CCCC2)c1	none (no result: DNA FID counter)
Brc1ccc(CN2C3=NCCCN3c3ccccc32)cc1	TRPC4 inh -7
COc1ccc(/C=N/Nc2cc(C)nc3ccc(OC)cc23)c(OC)c1	TRPC6 inhibitor -5.4
COc1ccc(CNC[C@@H](CCCCN(C)Cc2ccc(OC)cc2)N2C[C@H](c3ccccc3)N(CCc3ccc(Cl)c(Cl)c3)C(=O)C2=O)cc1	DNA FID counter 37
O=C(NCc1ccccc1)C1CCCN(S(=O)(=O)c2cccc3nonc23)C1 (configuration not stated)	none
Cc1cc(Nc2cccc(O)c2)c2ccccc2n1	TRPC4 inh -5
C[C@H](NC(=O)N1CCn2c1nc1ccccc12)C(=O)NCc1ccc2c(c1)OCO2	none
COc1cccc(OCCCn2ccnc2)c1	none
CCNc1nc(NC(C)(C)C)nc(N2CCCC2)n1	TRPC4 inh -8
CC1CCCN(c2c([N+](=O)[O-])cc(C(=O)O)cc2[N+](=O)[O-])C1 (configuration not stated)	TRPC4 inh -5
c1ccc(CNc2nc(N3CCN(Cc4ccccc4)CC3)nc3ccccc23)cc1	none
CC(=O)c1cccc(NC(=O)CSc2nnnn2C2CCCC2)c1	none
Cc1ccc(S(=O)(=O)N(C)C)cc1NC(=O)COC(=O)COc1ccc2c(c1)CCC2	none (no result: DNA FID counter)
c1ccc(CN2CCC(Nc3nc(-c4ccccc4)nc4ccccc34)CC2)cc1	TRPC6 inhibitor -6.6, DNA FID counter 42
O=C(c1ccco1)N1CCN(C(=O)c2ccccc2OC(=O)C23CC4CC(CC(C4)C2)C3)CC1	none
Cc1cccc2cc(CN(Cc3ccccc3)C(=S)NCCCN(C)C)c(=O)[nH]c12	DNA FID counter 48
Cc1cc(-c2ccc(C)c(S(=O)(=O)N3CCN(c4ccccn4)CC3)c2)on1	TRPC4 PAM 40
COc1ccc(S(=O)(=O)NCc2ccncc2)cc1NC(=O)c1ccc(Cl)cc1	none (no result: DNA FID counter)
O=c1c2ccccc2nc(SCc2ccccc2)n1CC1CCCO1 (configuration not stated)	TRPC4 inh -7
CC(=O)Nc1cccc(NC(=O)COc2ccc3c(c2)OCO3)c1	none
C=CCc1cc(Cl)ccc1OCCn1ccnc1	TRPC4 PAM 14, TRPC4 act 116
CC(C)(C)C(=O)NC(=S)NNC(=O)c1ccc(-c2ccccc2)cc1	TRPC4 act 277
CN1CCN(S(=O)(=O)c2ccc(Br)c3ccccc23)CC1	TRPC4 PAM 49
COc1ccc(C(=O)C(CCC(CNC(C)(C)C)C(=O)c2ccc(OC)cc2)CNC(C)(C)C)cc1 (configuration not stated)	DNA FID counter 43
CCCCn1c(N)c(N(CC)C(=O)C2=COCCO2)c(=O)[nH]c1=O	none (no result: DNA FID counter)
O=C(Nc1cccc(C(F)(F)F)c1)c1cccc(NS(=O)(=O)c2ccc(O)c(C(=O)O)c2)c1	TRPC4 PAM 22
CCN(CC)CCN1C(=O)c2ccccc2NC1c1ccc(F)cc1 (configuration not stated)	none
CCOC(=O)C1CCCN(C(c2ccccn2)c2c(C)[nH]c3ccccc23)C1 (configuration not stated)	TRPC4 act 148
O=C(c1cccc(S(=O)(=O)N2CCc3ccccc32)c1)N1CCN(c2ccccn2)CC1	TRPC6 act 16
C=CCn1c(SCC(=O)c2ccc(NS(=O)(=O)c3ccccc3)cc2)nnc1-c1cccs1	TRPC4 PAM 18
O=C(COc1ccc(Cl)cc1)NCCc1ccccn1	none
COc1ccc(Br)cc1CNC(C)c1ccccc1 (configuration not stated)	TRPC4 inh -6
O=C1c2ccccc2C2(c3ccccc3)NCCCN12 (configuration not stated)	none
O=C(O)c1[nH]c2ccc([N+](=O)[O-])cc2c1-c1ccccc1	none
Cc1ccc(CSc2nnc(-c3cccc(S(=O)(=O)N4CCOCC4)c3)n2C2CCCC2)cc1	TRPC4 PAM 18
CC1=CC2=NC(=O)/C(=C\c3cc(C)n(-c4ccccc4F)c3C)C(=N)N2O1	none

Screens: PubChem BioAssay, several laboratories
